This note sets out measurements from ChEMBL document CHEMBL4680104, “Structure-Based Optimization of Small-Molecule Inhibitors for the β-Catenin/B-Cell Lymphoma 9 Protein-Protein Interaction” (J Med Chem, 2018).

The test system of data set [1] is SW480. Kind of data set: Cytotoxic activity in human SW480 cells at 50 to 100 uM incubated for 4 hrs by LDH release assay. The class given is cell-based. The following applies: sw480, 4 h, dose 50-100 µM. Summed up:
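SW480 cells were seeded at 2 × 10^4 cells/well and kept overnight at 37 °C. They were then exposed to a range of inhibitor concentrations for 4 h. LDH in the culture supernatant was measured with a diagnostic kit by absorbance at 490 nm. Percent cytotoxicity was calculated from experimental release against maximum release, with background subtracted. Run in triplicate.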
(Release of lactate dehydrogenase indicates damage to the cell membrane.)

Data set [2] addresses T1, beta-catenin-B-cell lymphoma 9 protein complex (Homo sapiens) (UniProt P35222+O00512). Kind of data set: Inhibition of protein interaction between beta-catenin /BCL9 in human SW480 cells assessed as reduction in Wnt target genes by measuring cyclin D1 mRNA expression incubated for 24 hrs by qPCR analysis. It counts as cell-based. Summed up:
(§1)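 SW480 cells at 1 × 10^6/mL were treated with a range of inhibitor concentrations for 24 h. Total RNA was extracted with TRIzol and reverse-transcribed to cDNA. SYBR Green qPCR was run for Axin2, LEF1 and cyclin D1, with HPRT as a non-target housekeeping gene. CT values were normalized to GAPDH. Triplicate.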
A general note: In qPCR the cycle at which signal appears reflects the starting amount.

The target in data set [3] is T1, beta-catenin-B-cell lymphoma 9 protein complex (Homo sapiens). As to the kind of experiment: Inhibition of protein interaction between beta-catenin /BCL9 in human SW480 cells assessed as reduction in active form of beta-catenin expression incubated for 24 hrs by Western blot analysis. It counts as cell-based. Summed up:
(§2)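 SW480 cells at 1 × 10^6 cells/mL were treated with a range of inhibitor concentrations for 24 h. Cells were lysed in Tris/NaCl/NP-40/deoxycholate/SDS buffer with protease inhibitors. Lysates were run on 8% SDS-PAGE and blotted to nitrocellulose. Blots were probed overnight at 4 °C for total β-catenin (mostly the E-cadherin-bound pool), active β-catenin (dephosphorylated S37/T41), cyclin D1, c-myc and β-tubulin. Detection used infrared secondary antibodies. Duplicate.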
For orientation: A western blot detects proteins with antibodies after separation by electrophoresis.

The target is the same in data set [4]. As to the kind of experiment: Inhibition of protein interaction between beta-catenin /BCL9 in human SW480 cells assessed as reduction in Wnt target genes by measuring LEF1 mRNA expression incubated for 24 hrs by qPCR analysis. The class given is cell-based. Summed up:
as §1

Data set [5] can be described thus: Effect on HPRT mRNA expression in human SW480 cells at 4 uM incubated for 24 hrs by qPCR analysis relative to control. The settings on record: read-out: FC. The class given is ADME, cell-based. The essentials: (§3)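 SW480 cells at 1 × 10^6/mL were treated with inhibitor for 24 h. Total RNA was extracted with TRIzol and cDNA made by first-strand synthesis. SYBR green qPCR used human HPRT primers, with CT values normalised to GAPDH as internal reference. Performed in triplicate.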

The nature of data set [6]: Effect on HPRT mRNA expression in human SW480 cells at 2 uM incubated for 24 hrs by qPCR analysis relative to control. The following applies: read-out: FC. It counts as ADME, cell-based. Summed up: as §3
Data set [7] can be described thus: Inhibition of protein interaction between beta-catenin D145A mutant (unknown origin)/N-terminal biotinylated human BCL9 ( 350 to 375 residues) incubated for 1 hr by Alpha-screen competitive inhibition assay.
For data set [8], the system named is SW480. Kind of data set: Effect on E-cadherin-bound beta-catenin levels in human SW480 cells at 2 to 8 uM incubated for 24 hrs by Western blot analysis. The class given is functional, cell-based. The following applies: dose 2-8 µM. The essentials: as §2
Data set [9] is described as follows: Inhibition of protein interaction between beta-catenin D145A/E155A mutant (unknown origin)/N-terminal biotinylated human BCL9 ( 350 to 375 residues) incubated for 1 hr by Alpha-screen competitive inhibition assay.
Data set [10] addresses T1, beta-catenin-B-cell lymphoma 9 protein complex (Homo sapiens). As to the kind of experiment: Inhibition of protein interaction between beta-catenin /BCL9 in human SW480 cells assessed as reduction in Wnt target genes by measuring Axin2 mRNA expression incubated for 24 hrs by qPCR analysis. The class given is cell-based. Summed up:
as §1

Data set [11] can be described thus: Inhibition of protein interaction between beta-catenin K181A mutant (unknown origin)/N-terminal biotinylated human BCL9 ( 350 to 375 residues) incubated for 1 hr by Alpha-screen competitive inhibition assay.
Data set [12] can be described thus: Effect on HPRT mRNA expression in human SW480 cells at 100 uM incubated for 24 hrs by qPCR analysis relative to control. The class given is ADME, cell-based. The following applies: read-out: FC. The essentials:
as §3

Another data set relates to HCT-116. As to the kind of experiment: Inhibition of protein interaction between full-length beta-catenin (unknown origin) / full-length E-cadherin (unknown origin) in human HCT-116 cells incubated for 24 hrs by co-immunoprecipitation assay. It counts as cell-based. The essentials:
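Intact HCT116 cells at 1 × 10^6/mL were treated with a range of inhibitor concentrations for 24 h. They were then lysed in Tris pH 7.4/NaCl/NP-40/EDTA buffer with protease inhibitors and precleared on A/G agarose. Anti-β-catenin immunoprecipitation ran overnight at 4 °C, with A/G capture for 3 h and five washes. Samples were run on 8% SDS-PAGE and immunoblotted for BCL9 and E-cadherin.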

Molecules are shown by their SMILES. Active and inactive are the calls of the source. The calls are words filed in the database; no cut-off is given here.

Consider `Cl.Cl.O=C(Nc1ccc(O[C@H]2CCNC2)c(-c2ccc(F)cc2)c1)c1ccc(O[C@H]2CCNC2)c(-c2ccc3cc(F)ccc3c2)c1`, for which the Activity result in the data set on SW480 [1] is on record as “Toxic”.

In general, Ki refers to the dissociation constant of the complex between target and ligand, obtained from inhibition or displacement. Take `Cl.Cl.O=C(Nc1ccc(O[C@H]2CCNC2)c(-c2ccc(F)cc2)c1)c1ccc(O[C@H]2CCNC2)c(-c2ccc3ccsc3c2)c1`: the inhibition result in data set [2], in data set [3], in data set [4] and in [10] was “Dose-dependent effect” in each case. Further, the fold induction at 4 µM in data set [5] was found to be 1.04. The fold induction at 2 µM in [6] was 1.21. Further, the Ki in data set [7] was 4.2 µM; in [9] it was 12 µM; in [11], 1.7 µM. Also, the outcome with SW480 [8] was inactive. For the same compound, the Activity entry in the data set on SW480 [1] is “Toxic”.

With `Cl.Cl.O=C(Nc1ccc(O[C@@H]2CCNC2)c(-c2cccc(-c3nn[nH]n3)c2)c1)c1ccc(O[C@H]2CCNC2)c(-c2ccc(F)c(F)c2)c1`, the inhibition entry in data set [2], in [3], in data set [4] and in data set [10] was “Dose-dependent effect” throughout. Also, the Ki was found to be 3 µM in [7], 12 µM in data set [9] and 4.1 µM in [11]. Further, the fold induction at 100 µM in [12] was found to be 0.969. Further, the inhibition entry in the data set with HCT-116 was “inactive”.

As for `Cl.Cl.O=C(Nc1ccc(O[C@H]2CCNC2)c(-c2ccc(F)cc2)c1)c1ccc(O[C@H]2CCNC2)c(-c2ccc(F)c(F)c2)c1`, the inhibition result in data set [2], in data set [4] and in [10] was “Dose-dependent effect” in each case. Further, in the data set with SW480 [1], the Activity entry is on record as “Toxic”.

In the case of `Cc1cc(F)ccc1-c1cc(NC(=O)c2ccc(O[C@H]3CCNC3)c(-c3ccc(F)c(F)c3)c2)ccc1O[C@H]1CCNC1.Cl.Cl`, the fold induction at 4 µM in data set [5] was 0.136. The fold induction at 2 µM in data set [6] turned out to be 0.166. Moreover, the Activity result in the data set on SW480 [1] was “Toxic”.

`Cl.Cl.O=C(Nc1ccc(O[C@H]2CCNC2)c(-c2ccc(F)cc2)c1)c1ccc(O[C@H]2CCNC2)c(C2CCC(C(F)(F)F)CC2)c1` (stereo not given in full): the Activity entry in the data set on SW480 [1] was “Toxic”.

Take `Cl.Cl.O=C(Nc1ccc(O[C@H]2CCNC2)c(-c2ccc(F)cc2)c1)c1cnc(O[C@H]2CCNC2)c(-c2ccc(F)c(F)c2)c1`: the Activity result in the data set with SW480 [1] is on record as “Toxic”.
